Measured values of several laboratories.
Protocols differ between the studies behind these lines.

For `CC(C)CN(C[C@@H](O)[C@H](Cc1ccccc1)NC(=O)O[C@H]1CO[C@H]2OCC[C@H]21)S(=O)(=O)c1ccc(N)cc1`, the logD was 2.84 (shake flask; PBS; pH 7.4).
`CN1CCN(c2ccc3nc(-c4ccc5nc(-c6ccc(OCCCC(=O)Nc7ccc(CC(CN(CCN(CC(=O)O)CC(=O)O)CC(=O)O)N(CC(=O)O)CC(=O)O)cc7)cc6)[nH]c5c4)[nH]c3c2)CC1` (stereo not drawn) gave a logD of -0.5 (shake flask; PBS; pH 7.4).
With `CCCS(=O)(=O)Oc1ccc(-n2c(-c3ccc(Cl)cc3Cl)nc(C(=O)NN3CCCCC3)c2C)cc1` the logD was 4.6 (shake flask; aqueous buffer; pH 7.4).
With `CNC(=O)[C@H](Cc1c[nH]cn1)NC(=O)CN(CCCc1ccccc1)CC(=O)OC` the logD was 1.07 (shake flask; PBS; 2 h; pH 7.4).
For `C[C@]1(C(=O)O)CSC(c2ccc(OCCCC(=O)O)cc2O)=N1`, the logD was -2.21 (shake flask; aqueous buffer; pH 7.4).
For `Cc1c(C(=O)NN2CCCCC2)nc(-c2ccc(Cl)cc2Cl)n1-c1ccc(OS(=O)(=O)CCCC(F)(F)F)cc1`, the logD was 5.3 (shake flask; aqueous buffer; pH 7.4).
With `O=C(C1CCN(c2nnnn2-c2ccccc2)CC1)N1CCCc2c(Cl)cccc21` the logD was 3.6 (shake flask; PBS; pH 7.4).
The logD of `C[C@]1(C(=O)O)CSC(c2ccc(OCC(=O)O)cc2O)=N1` is reported as -1.98 (shake flask; aqueous buffer; pH 7.4).
The logD of `COC(=O)CN(CC(=O)N[C@@H](Cc1c[nH]cn1)C(=O)OC)Cc1ccccc1` is reported as 0.82 (shake flask; PBS; 2 h; pH 7.4).
The logD of `CCCCc1nc2c(N)nc3ccccc3c2n1Cc1ccc(CN)cc1` is reported as 0.42 (shake flask; PBS; pH 7.4).
With `COCCCCCCOc1ccc(C2=N[C@@](C)(C(=O)O)CS2)c(O)c1` the logD was 0.95 (shake flask; aqueous buffer; pH 7.4).
For `O=C(O)CN(CCCc1ccccc1)CC(=O)N[C@H](CO)Cc1c[nH]cn1`, the logD was -1.3 (shake flask; PBS; 2 h; pH 7.4).
`CN1C(C(=O)Nc2ccccn2)=C(O)c2ccccc2S1(=O)=O` has a logD of -0.31 (shake flask; aqueous buffer; 48 h; pH 7.4).
`Cc1c(C(=O)N[C@@H]2CCCC[C@H]2O)nc(-c2ccc(Cl)cc2Cl)n1-c1ccc(OS(=O)(=O)CCC(F)(F)F)cc1` (relative stereo) gave a logD of > 4.4 (shake flask; aqueous buffer; pH 7.4).
For `O=C(NCCN1CCCC1)c1cc(-c2ccc(CN3CCOCC3)cc2)nc2ccc(F)cc12`, the logD was 2.5 (shake flask; aqueous buffer; pH 7.4).
`Cc1c(C(=O)Nc2ccc(C(F)(F)F)nc2)nc(-c2ccc(Cl)cc2Cl)n1-c1ccc(OS(=O)(=O)CCC(F)(F)F)cc1` gave a logD of > 4.9 (shake flask; aqueous buffer; pH 7.4).
With `CN1CCN(c2ccc3nc(-c4ccc5nc(-c6ccc(OCCCCNC(=O)[C@H](N)CS)cc6)[nH]c5c4)[nH]c3c2)CC1` the logD was 2 (shake flask; PBS; pH 7.4).
`CCOCc1nc2c(N)nc3ccccc3c2n1CC(C)(C)O` gave a logD of 1.14 (shake flask; PBS; pH 7.4).
`Cc1c(C(=O)N[C@@H]2CCCC[C@@H]2N(C)C)nc(-c2ccc(Cl)cc2Cl)n1-c1ccc(OS(=O)(=O)CCC(F)(F)F)cc1` (relative stereo) has a logD of 3.8 (shake flask; aqueous buffer; pH 7.4).
`CCC1=C(C)C2=NC1=Cc1c(C)c(CC)c3[n]1[Fe][n]1c(c(C)c(CCC(=O)O)c1=CC1=NC(=C3)C(C)=C1CCC(=O)O)=C2` has a logD of 0.552 (shake flask; aqueous buffer; pH 9).
The logD of `Cc1c(C(=O)NN2CCCCC2)nc(-c2ccc(Cl)cc2Cl)n1-c1ccc(OS(=O)(=O)CCC(C)(C)C)cc1` is reported as > 5.8 (shake flask; aqueous buffer; pH 7.4).
With `Cc1noc([C@H](Cc2c[nH]cn2)NC(=O)CN(CCCc2ccccc2)CC(=O)O)n1` the logD was -0.84 (shake flask; PBS; 2 h; pH 7.4).
With `CCCc1cc2c(N3CCn4c(nnc4C(F)(F)F)C3)nc(OCC[18F])nc2s1` the logD was 2.06 (shake flask; aqueous buffer; pH 7.4).
With `Cc1c(C(=O)N[C@H]2CCCC[C@H]2N)nc(-c2ccc(Cl)cc2Cl)n1-c1ccc(OS(=O)(=O)CCC(F)(F)F)cc1` (racemic) the logD was 3.35 (shake flask; aqueous buffer; pH 7.4).
For `COc1ccn2c(Nc3ccccc3F)c(-c3ccncn3)nc2c1`, the logD was 2.5 (pH 7.4).
`Cc1c(C(=O)NN2CCCCC2)nc(-c2ccc(Cl)cc2Cl)n1-c1ccc(OS(=O)(=O)CCCF)cc1` has a logD of 4.15 (shake flask; aqueous buffer; pH 7.4).
`COC(=O)CN(CCCc1ccccc1)CC(=O)N[C@@H](Cc1c[nH]cn1)c1nc(C)no1` gave a logD of 1.52 (shake flask; PBS; 2 h; pH 7.4).
